# Test results as given in PubChem BioAssay.
# Calls of active or inactive are those of the source.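 How the source made its calls, unless noted: active means viability at or below 10% of carrier control in both of two separate runs; inconclusive means viability at or below 10% in only one of the two runs; inactive means the rest.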
# Key:
# [1] = reducers of endogenous Her2 protein level, primary screen, SKBR3 breast tumor cells, AlphaScreen, ATP viability (AID 461;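 active means Her2 level under about 52% in both replicate screens, with viability over 70% of control, limit read from the data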;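 on Her2 level: lower value means less Her2 protein in the cells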;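 on viability: percent of carrier control wells set as 100% viability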); details: 18-24 h, measured here: SKBR3 viability, ATP luminescence, at 10 µM
# [2] = target: Receptor tyrosine-protein kinase erbB-2 (Homo sapiens) (UniProt P04626); experiment: as above; details: 18-24 h, at 10 µM, stronger effect = lower value
# Receptor tyrosine-protein kinase erbB-2 (Homo sapiens), sequence (P04626 whole entry, looked up): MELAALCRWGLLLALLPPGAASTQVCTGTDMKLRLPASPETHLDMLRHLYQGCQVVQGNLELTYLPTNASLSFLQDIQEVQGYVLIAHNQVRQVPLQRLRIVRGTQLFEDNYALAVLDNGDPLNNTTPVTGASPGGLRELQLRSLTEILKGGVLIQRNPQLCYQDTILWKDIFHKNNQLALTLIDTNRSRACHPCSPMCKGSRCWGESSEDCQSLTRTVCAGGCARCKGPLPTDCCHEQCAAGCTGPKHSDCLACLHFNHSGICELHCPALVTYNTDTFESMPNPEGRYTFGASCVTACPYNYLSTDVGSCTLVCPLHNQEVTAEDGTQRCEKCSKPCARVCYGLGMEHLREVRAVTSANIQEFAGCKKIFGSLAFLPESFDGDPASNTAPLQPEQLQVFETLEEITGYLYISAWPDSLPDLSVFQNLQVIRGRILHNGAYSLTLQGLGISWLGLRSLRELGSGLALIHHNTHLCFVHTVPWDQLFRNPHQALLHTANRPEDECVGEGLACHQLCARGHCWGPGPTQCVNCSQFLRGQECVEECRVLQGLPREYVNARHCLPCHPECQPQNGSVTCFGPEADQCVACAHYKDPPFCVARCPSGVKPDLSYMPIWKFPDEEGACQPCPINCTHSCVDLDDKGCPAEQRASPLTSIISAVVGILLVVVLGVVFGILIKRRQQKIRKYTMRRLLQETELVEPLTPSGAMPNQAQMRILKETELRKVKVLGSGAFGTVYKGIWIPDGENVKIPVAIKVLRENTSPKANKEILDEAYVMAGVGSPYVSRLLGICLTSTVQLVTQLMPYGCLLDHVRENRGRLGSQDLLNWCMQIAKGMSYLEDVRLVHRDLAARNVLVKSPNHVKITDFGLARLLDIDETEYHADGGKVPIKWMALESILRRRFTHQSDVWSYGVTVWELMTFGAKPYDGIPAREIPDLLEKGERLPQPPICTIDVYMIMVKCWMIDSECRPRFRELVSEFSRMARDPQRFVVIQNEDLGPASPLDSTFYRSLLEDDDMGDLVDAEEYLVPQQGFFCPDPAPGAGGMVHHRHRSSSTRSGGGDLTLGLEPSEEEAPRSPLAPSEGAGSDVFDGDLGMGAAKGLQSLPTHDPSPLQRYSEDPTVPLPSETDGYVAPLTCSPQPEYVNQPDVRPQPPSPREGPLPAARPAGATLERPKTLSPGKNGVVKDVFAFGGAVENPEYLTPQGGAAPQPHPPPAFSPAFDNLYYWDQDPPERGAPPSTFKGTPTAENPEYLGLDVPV
# [3] = SK-BR-3 cell growth inhibitors, pilot screen, 24 h, human (AID 572); details: SK-BR-3 viability, CellTiter-Glo luminescence, at 10 µM, stronger effect = lower value;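 further: compound exposure lasted between 18 and 24 h rather than exactly 24 h; 100% = carrier-treated control wells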
# [4] = HUVEC growth inhibition – cell-based, human, primary screen (AID 575;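 active means viability at or below 30% in both replicate assays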;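 further: 100% = median of untreated cell wells with 0.1% DMSO on each plate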); details: HUVEC proliferation, CellTiter-Glo luminescence, 72 h; at 10 µM; stronger effect = lower value
# Procedure, shortened: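 Assay system: Primary human umbilical vein endothelial cells | Quantity: 1250 cells per well | Medium: Supplemented EBM, 2% fetal bovine serum | Detection: CellTiter-Glo luminescence measuring cellular ATP | Read-out: % viability vs DMSO wells | Plate: Collagen-coated 384-well format | Times: 72 h exposure, 37 °C, 5% CO2, 30 min RT equilibration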
# [5] = growth inhibitors of H69AR lung tumor, primary screen, human, duplicate replicates (AID 580;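 active means viability at or under a set limit in both replicates, limit being median viability minus 3 SD, cut at about 48% in these data, passing the limit was not always enough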;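 further: 100% = mean luminescence of untreated wells and 0% = no signal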); details: H69AR lung tumor cells viability, ATP luminescence, 72 h; at 10 µM; stronger effect = lower value
# [6] = reversal of MRP1-mediated doxorubicin resistance, pilot screen, H69AR cells, doxorubicin co-treatment (AID 601;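 active means viability loss from added drug above about 55%, and viability with drug at most 40%, in both replicates, limit read from the data, passing the limit was not always enough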); details: CellTiter-Glo, 72 h, at 10 µM; for differential viability (reversal): stronger effect = higher value
# [7] = 384-well plate pilot, post-Golgi transport modulator project, inhibition of yeast transport mutant growth (AID 636; in the data active means inhibition above about 31%); details: absorbance 615 nm, about 18 h, stronger effect = higher value
# [8] = growth suppression of yeast trafficking mutant, preliminary HTS, modulators of trafficking downstream of Golgi apparatus project, 1536-format plate, OD 615 nm (AID 637; in the data active means inhibition above about 30%); details: yeast transport mutant growth, absorbance 615 nm, 18 h; stronger effect = higher value
# [9] = H69AR cells + 2 uM doxorubicin, measured here: viability with 2 uM doxorubicin, stronger effect = lower value
# [10] = H69AR cells, compound alone cytotoxicity
SMILES,viability [1],Her2 level [2],viability [3],viability [4],viability [5],differential viability (reversal) ([6]; H69AR cells + 2 uM doxorubicin),"viability [6, 9]","viability [6, 10]",inhibition [7],inhibition [8]
Cc1cc(NC(=O)Cn2cnc3c(cnn3C(C)(C)C)c2=O)no1,91.5%,100% (inactive),91.5% (inactive),102% (inactive),91.9% (inactive),2.12% (inactive),89.8%,91.9%,0.66% (inactive),-5.16% (inactive)
Cc1cccc(-c2nnn(CC/C(N)=N/O)n2)c1,85%,84.5% (inactive),85% (inactive),85.3% (inactive),104% (inactive),-1.3% (inactive),105%,104%,-2.53% (inactive),-0.16% (inactive)
O=C(Cn1nnc(-c2ccc(S(=O)(=O)N3CCCC3)cc2)n1)NCC1CCCO1 (stereo not given),86%,99% (inactive),86% (inactive),89% (inactive),101% (inactive),2.39% (inactive),98.7%,101%,-3.78% (inactive),2.95% (inactive)
Cc1nn(S(=O)(=O)N2CCCCC2)c(C)c1Br,95%,130% (inactive),95% (inactive),96.2% (inactive),102% (inactive),5.13% (inactive),97.1%,102%,-1.41% (inactive),-6.17% (inactive)
Cc1cc(C)nc(SCC(=O)Nc2ncc3c(n2)CCCC3=O)n1,98.5%,93.5% (inactive),98.5% (inactive),99% (inactive),112% (inactive),12.5% (inactive),99.3%,112%,-1.17% (inactive),-4.13% (inactive)
COc1ccc2[nH]c(=O)c(CN(CCO)S(=O)(=O)c3ccc4c(c3)OCCO4)cc2c1,85%,97.5% (inactive),85% (inactive),99.8% (inactive),94% (inactive),6.97% (inactive),87%,94%,-5.07% (inactive),-2.3% (inactive)
O=C(O)CCCc1nc(-c2ccccc2)no1,91.5%,87.5% (inactive),91.5% (inactive),96% (inactive),97% (inactive),-0.87% (inactive),97.8%,97%,-4.53% (inactive),0.95% (inactive)
Cc1cccc(NC(=O)Cn2c(=O)n(C)c3ccccc32)c1,100%,90.5% (inactive),100% (inactive),100% (inactive),102% (inactive),9.13% (inactive),92.9%,102%,-3.33% (inactive),-2.7% (inactive)
NC(=O)c1c(NC(=O)CSc2nnc(-c3ccco3)n2-c2ccccc2)sc2c1CCC2,76%,68% (inactive),76% (inactive),56.5% (inactive),28.9% (active),-37.9% (inactive),66.8%,28.9%,-4% (inactive),35.7% (active)
C=CCN1C(=O)C2(c3ccccc31)C1CCCC=C1C(C#N)=C(N)C2(C#N)C#N (stereo not given),81%,82% (inactive),81% (inactive),62.7% (inactive),76.4% (inactive),-13.9% (inactive),90.3%,76.4%,2.53% (inactive),26.8% (inactive)
CCOC(=O)N1CCN(Cc2cc(=O)oc3ccc4ccccc4c23)CC1,91.5%,86% (inactive),91.5% (inactive),79.9% (inactive),87.3% (inactive),7.66% (inactive),79.6%,87.3%,-7.07% (inactive),2.86% (inactive)
COCCn1nnnc1CN(Cc1cccnc1)Cc1cc2cc(OC)ccc2[nH]c1=O,91%,75% (inactive),91% (inactive),98.6% (inactive),88.3% (inactive),8.82% (inactive),79.5%,88.3%,-7.07% (inactive),4.26% (inactive)
Cn1nc(C(=O)NC2CCCCCC2)ccc1=O,126%,104% (inactive),126% (inactive),101% (inactive),111% (inactive),19.2% (inactive),92%,111%,-2.6% (inactive),-0.79% (inactive)
Cc1nc(SCC(=O)N2CCC(C(N)=O)CC2)n[nH]1,94.5%,108% (inactive),94.5% (inactive),109% (inactive),95.5% (inactive),3.98% (inactive),91.6%,95.5%,-6.32% (inactive),1.45% (inactive)
